Test results as given in the EternaBench riboswitch data.

Tested on: MS2 coat protein
Test: apparent Kd, MS2 coat protein; higher = weaker binding; RNA-MaP array; FMN 200 µM where present
Outline: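 The apparent Kd comes from binding curves fitted cluster by cluster, filtered, and summarised as a median. Those curves followed SNAP-549-labelled MS2 coat protein from 0.7 or 1.5 nM, doubling to 3 µM, on Illumina sequencing-chip clusters where stalled E. coli RNA polymerase had transcribed the designs, without and then with constant ligand. The buffer was 100 mM Tris-HCl pH 7.5, 80 mM KCl, 4 mM MgCl2, BSA, DTT, yeast tRNA and Tween-20, and green signal was normalised to red-channel RNA signal and control-cluster median Fmax.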

[1] = designed as: OFF switch for flavin mononucleotide, no ligand
[2] = ligand present: flavin mononucleotide, designed as: OFF switch for flavin mononucleotide
[3] = designed as: ON switch for flavin mononucleotide, no ligand
[4] = ligand present: flavin mononucleotide, designed as: ON switch for flavin mononucleotide

Row | Sequence | apparent Kd [1] | apparent Kd [2] | apparent Kd [3] | apparent Kd [4]
1 | AGUAUUGUAGGGUAUCCAACAUGAGGAUCACCCAUGUACCAGAGAAGGACCCGUGCAUUGCUCGGGUAGGAUAUCUGCGCAUCA | 19.4 nM | 172 nM |  | 
2 | ACAUGAGGAUCACCCAUGUGGACAUAGGAUAUUGGUGAUCAGGCGUGUUAUACAGGAUAGGUCUGCGAGAAGGGUGUACGUUGC |  |  | 588 nM | 295 nM
3 | GGGUUUGGAGGAUAUACAUGAGGAUCACCCAUGUAGGGUUUGGGUAUUCCCGGGCCCUGUAGAAGGCCGGGCCC | 16.6 nM | 20.4 nM |  | 
4 | CUGACCUGUGUCAGGAUAUCGUUUGCCAUUGUGACUGAGAAGGGACAUGAGGAUCACCCAUGUCGAGCGACGGG | 28.4 nM | 35.6 nM |  | 
5 | GCGUAACAUGAGGAUCACCCAUGUGCCCGAGAAUUCGGGCCGAGAAGGGUGACCGGUCGUAUGGCACAGGAUAUCGACGUUGUG |  |  | 30.6 nM | 13.4 nM
6 | GUAGCUUCAUUUAUACAUGAGGAUCACCCAUGUUACAUGGGUAAGGAUAUUGAUGUUAUGAUUAUCAAGAAGGUACUAUGCUAC |  |  | 663 nM | 39.6 nM
7 | UUAAUUAUACAAGGAUAUCUAUUGUAGUUUCGACUUACAUGAGGAUCACCCAUGUUAAUAUGUUUAGAGAAGGUGUAUUUUCAG |  |  | 98.3 nM | 61.1 nM
8 | GGAUUUUACUAGUUUUCUAUACAUGAGGAUCACCCAUGUUUUUAGGAUAUCAGCGUGAAACACGCUGAGAAGGAAGAACAAUCC | 15.4 nM | 18.5 nM |  | 
9 | GGAGAUACAUGAGGAUCACCCAUGUAGGAUAUCGGGCCCAUAUAUGGCGAAAGCCAUAUAUGGGCCGAGAAGGGCGUACACACC | 7.63 nM | 7.45 nM |  | 
10 | UUGGACGUCGUAGGAUAUGUAGGAUAUUCCUACAUGAGGAUCACCCAUGUUGACAUGGAAGCAGGACAGAAGGACGAUGUCCAU |  |  | 578 nM | 14.3 nM
11 | AUAGUGCCGGAGAAGGACGUACCACAUGUUGAUCACCGAUAUAAGGAACGUAGGAUAUUCGACAUGAGGAUCACCCAUGUGGAU |  |  | 101 nM | 64.7 nM
12 | CUCGUGUCAGGAUAUCGAUGGCACCUCCGGGCGCCCGAACGCGAGAAGGGACAUGAGGAUCACCCAUGUAAAAC | 66.8 nM | 113 nM |  | 
13 | AUGCCUUAUGUAGGAUAUGCAUAGAGUUGCUAUGCAGAAGGACAUGAGGAUCACCCAUGUAUGUAUACCAUACAUAUCUGGCAU | 35.6 nM | 316 nM |  | 
14 | GGAAAGUGAGGAUAUGGUAAUUUAAUUAUUAAUUAAUUAAUCCAGAAGGCACAUGAGGAUCACCCAUGUAAAUG | 35.9 nM | 61.5 nM |  | 
15 | ACAUGUUUUACAGGAUAUGUUUUACAAUAAACAUUCAGUUAUUACGAUUAAACAGAAGGGUAUACAUGAGGAUCACCCAUGUAA | 17.1 nM | 15 nM |  | 
16 | UGCUAGUGAGGAUAUGCUGGAAUAAAGAUUUGACGUGGCGAACAUGAGGAUCACCCAUGUAGAAGGCACAAUAC | 12.8 nM | 15.7 nM |  | 
17 | ACAUGAGGAUCACCCAUGUUACGAACAUGAGGAUCACCCAUGUAGGAUAUGCUACUCAAAGAGUAGCAGAAGGACAUGUGCCUU | 1090 nM | 559 nM |  | 
18 | UAAAUCUUGUAAGGAUAUACACGAGAUUCAAGUGUAGAAGGUACUUACAUGAGGAUCACCCAUGUAUACAUGGAUAAUAGAUAU |  |  | 211 nM | 64.5 nM
19 | GUUUUUUUUAGUUCAUACUAUAUGAUAGAAGGUGAAAUAUAGACAUGAGGAUCACCCAUGUAAUUCAAGGAUAUGUAGUUACUC |  |  | 35.1 nM | 24.3 nM
20 | AGCAUGGUAGGAUAUACGGAACAUUAGGGUUUGUUGUGUGGACAUGAGGAUCACCCAUGUAGAAGGGCCGUGCA | 34 nM | 80.4 nM |  | 
21 | CGCAAAGAUGGGUUUAAUGGAGCAUAGGAUAUGCUUGUACAUGAGGAUCACCCAUGUAAUAUUGUGCAGAAGGGUGCAUUUGCG |  |  | 293 nM | 74.3 nM
